Experimental findings from ChEMBL document CHEMBL1128173, “Synthesis and structure-activity relationships of substituted 1,4-dihydroquinoxaline-2,3-diones: antagonists of N-methyl-D-aspartate (NMDA) receptor glycine sites and non-NMDA glutamate receptors” (J Med Chem, 1995) are described below.

SMILES strings stand for the structures.

Assay [1] addresses Glutamate receptor ionotropic, AMPA (Rattus norvegicus) (UniProt P19491+P19492+P19493+P19490). Kind of assay: Binding affinity against rat brain Non N-methyl-D-aspartate glutamate receptor glutamate site expressed in Xenopus oocyte. The essentials:
(§1)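 Oocytes expressing whole rat brain poly(A)+ RNA (~50 ng injected), voltage-clamped with two electrodes 3–10 days after injection and perfused with Ringer pH 7.4. Antagonist perfused ~30 s before agonist, with washout over 1–5 min. Non-NMDA IC50 estimated from partial (three- or four-point) concentration-inhibition curves fit to a logistic equation with a slope factor. Final DMSO 0.03–0.3%.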

Assay [2] can be described thus: Selectivity for glycine site.
The species named for a further assay is Rattus norvegicus. As to the kind of experiment: The compound was tested for binding affinity against Non N-methyl-D-aspartate glutamate receptor glutamate site expressed in Xenopus oocyte. A digest of the protocol:
as §1

Assay [3] deals with Glutamate receptor ionotropic, NMDA 1 (Rattus norvegicus) (UniProt P35439). As to the kind of experiment: The compound was tested for binding affinity against NMDA receptor glycine site in Xenopus oocyte. The essentials: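 Xenopus stage V–VI oocytes injected with ~50 ng rat whole-brain poly(A)+ RNA; two-electrode voltage clamp at −70 mV, 3–10 days post-injection, frog Ringer pH 7.4. NMDA fixed at 100 µM, glycine 1 µM; antagonist pre-applied ~30 s with glycine. Amplitude read at the slow second-phase peak; IC50 from 3–4-point inhibition curves fit with slope factor.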

The molecule `Oc1nc2c(F)c(F)c(F)c(F)c2nc1O` yielded a Kb in assay [1] of 26.6 µM. In assay [2], this molecule had a Selectivity of 8. In assay [1], `O=[N+]([O-])c1c(F)c(Cl)c(F)c2nc(O)c(O)nc12` yielded a Kb of 6.56 µM. In addition, in assay [2], the Selectivity turned out to be 23. Taken in the same sequence, the figures for `Oc1nc2cc(Cl)c(Br)cc2nc1O` were 5.7 µM and 16.

With `Oc1nc2cc(C(F)(F)F)c(Cl)c(Cl)c2nc1O`, in assay [1], the Kb is 1.23 µM. In assay [2], the Selectivity was 6.5. Taken in the same sequence, the figures for `Oc1nc2cc(Cl)cc(Cl)c2nc1O` were 9.27 µM and 13. With `Oc1nc2cc(F)c(F)c(Cl)c2nc1O`, the Kb in assay [1] worked out at 17.9 µM. This molecule also registered a Selectivity in assay [2] of 10. Taken in the same sequence, the figures for `Oc1nc2cc(Cl)c(Cl)c(C(F)(F)F)c2nc1O` were 2.66 µM and 14.

Take `Nc1c(Br)c(Br)cc2nc(O)c(O)nc12`: in assay [1], the Kb amounted to 3.32 µM. In assay [2], this molecule yielded a Selectivity of 66.

The molecule `O=[N+]([O-])c1c(Br)c(F)cc2nc(O)c(O)nc12` had a Kb in assay [1] of 3.45 µM. In assay [2], this molecule displayed a Selectivity of 35. For the molecule `O=[N+]([O-])c1cc2nc(O)c(O)nc2cc1Cl`, the Kb in assay [1] came out at 0.64 µM. In assay [2], the Selectivity worked out at 2.3. Taken in the same sequence, the figures for `Oc1nc2cc(Br)cc(Br)c2nc1O` were 6.01 µM and 6.8. Take `Oc1nc2cc(Cl)cc(C(F)(F)F)c2nc1O`: the Kb in assay [1] was determined as 4.67 µM. The molecule also came in with a Selectivity in assay [2] of 7.6. Taken in the same sequence, the figures for `O=[N+]([O-])c1cc(C(F)(F)F)cc2nc(O)c(O)nc12` were 4.13 µM and 13. Taken in the same sequence, the figures for `O=[N+]([O-])c1c(F)c(F)cc2nc(O)c(O)nc12` were 6.01 µM and 19. `Oc1nc2cc(F)c(Cl)cc2nc1O` showed a Kb in assay [1] of 10.8 µM. In assay [2], the Selectivity came out at 4.5.

Regarding `Nc1c(Cl)c(Cl)cc2nc(O)c(O)nc12`, the Kb in assay [1] stood at 5.19 µM. This molecule also registered a Selectivity in assay [2] of 88. In assay [1], `O=[N+]([O-])c1c(Cl)c(C(F)(F)F)cc2nc(O)c(O)nc12` returned a Kb of 0.55 µM. Moreover, the Selectivity in assay [2] is 15. Taken in the same sequence, the figures for `Oc1nc2cc(C(F)(F)F)cc(Cl)c2nc1O` were 3.7 µM and 7.1. `O=[N+]([O-])c1cccc2nc(O)c(O)nc12` showed a Kb in assay [1] greater than 100 µM. The molecule further came in with a Selectivity in assay [2] greater than 5.8. For the molecule `O=[N+]([O-])c1c(Br)c(Cl)cc2nc(O)c(O)nc12`, the Kb in assay [1] was 0.95 µM. Moreover, in assay [2], the Selectivity came out at 120.

In assay [2], `O=[N+]([O-])c1c(Br)c(Br)cc2nc(O)c(O)nc12` registered a Selectivity of 140. This molecule displayed a Kb in the assay listed under Rattus norvegicus of 0.89 µM. Take `Oc1nc2cc(F)c(F)c(F)c2nc1O`: in assay [1], the Kb came to 30.4 µM. The same molecule returned a Selectivity in assay [2] of 5.4.

Regarding `Oc1nc2cc(Br)cc(C(F)(F)F)c2nc1O`, in assay [1], the Kb was 3.4 µM. This molecule gave a Selectivity in assay [2] of 14. As for `O=[N+]([O-])c1c(F)c(Br)cc2nc(O)c(O)nc12`, the Kb in assay [1] amounted to 1.4 µM. In assay [2], this molecule yielded a Selectivity of 35. For the molecule `Oc1nc2cc(C(F)(F)F)cc(Br)c2nc1O`, in assay [1], the Kb was determined as 4.29 µM. Moreover, in assay [2], the Selectivity was found to be 4.2. With `Oc1nc2cc(Cl)c(Cl)cc2nc1O`, in assay [1], the Kb came to 4.81 µM. Moreover, the Selectivity in assay [2] stood at 13. Taken in the same sequence, the figures for `Oc1nc2cc(Br)c(C(F)(F)F)cc2nc1O` were 1.49 µM and 5.7. For the molecule `Oc1nc2ccc(Cl)cc2nc1O`, the Kb in assay [1] worked out at 16.4 µM. The same molecule showed a Selectivity in assay [2] of 6.3. Consider `Oc1nc2cc(Cl)c(Cl)c(Br)c2nc1O`, for which, in assay [1], the Kb is 4.11 µM. The molecule further registered a Selectivity in assay [2] of 43. Turning to `Oc1nc2cc(Cl)c(Cl)c(Cl)c2nc1O`, the Kb in assay [1] amounted to 4.19 µM. Further, the Selectivity in assay [2] came out at 51. With `O=[N+]([O-])c1c(Cl)c(Br)cc2nc(O)c(O)nc12`, in assay [1], the Kb came out at 1.24 µM. In assay [2], the Selectivity is 170. In turn, `Oc1nc2cc(F)cc(C(F)(F)F)c2nc1O` gave a Kb in assay [1] of 16.3 µM. This molecule also displayed a Selectivity in assay [2] of 4.8. In assay [1], `Nc1c(C(F)(F)F)cc(Cl)c2nc(O)c(O)nc12` returned a Kb of 63.4 µM. In the case of `Oc1nc2ccccc2nc1O`, the Kb in assay [1] worked out at 98.2 µM. Besides, the Selectivity in assay [2] came out at 5.9. Take `Oc1nc2cc(F)c(C(F)(F)F)cc2nc1O`: the Kb in assay [1] amounted to 3.78 µM. For the same molecule, in assay [2], the Selectivity was 1.5. In assay [1], `O=[N+]([O-])c1c(C(F)(F)F)cc(Cl)c2nc(O)c(O)nc12` yielded a Kb greater than 30 µM.

Consider `Oc1nc2cc(C(F)(F)F)cc(C(F)(F)F)c2nc1O`, for which the Kb in assay [1] turned out to be 2.21 µM. Besides, the Selectivity in assay [2] was determined as 4.9. Take `O=[N+]([O-])c1c(Cl)c(Cl)c(Cl)c2nc(O)c(O)nc12`: the Kb in assay [1] came out at 14.1 µM. In assay [2], the Selectivity was determined as 11.

`Oc1nc2ccc(Br)cc2nc1O`: the Kb in assay [1] turned out to be 11.2 µM. This molecule also displayed a Selectivity in assay [2] of 4.7. In assay [1], `O=[N+]([O-])c1c(F)c(Cl)cc2nc(O)c(O)nc12` returned a Kb of 1.61 µM. The molecule also yielded a Selectivity in assay [2] of 81. `O=[N+]([O-])c1c(Cl)ccc2nc(O)c(O)nc12` yielded a Kb in assay [1] of 36.4 µM. This molecule came in with a Selectivity in assay [2] of 74. As for `O=[N+]([O-])c1c(Br)c(C(F)(F)F)cc2nc(O)c(O)nc12`, the Kb in assay [1] amounted to 0.47 µM. The Selectivity in assay [2] was 17. `O=c1[nH]c2cc(Cl)c(Cl)c([N+](=O)[O-])c2[nH]c1=O`: the Kb in assay [1] is 1.5 µM. Moreover, the Selectivity in assay [2] was 254. In the case of `O=[N+]([O-])c1c(Br)ccc2nc(O)c(O)nc12`, the Kb in assay [1] was 36.3 µM. Moreover, in assay [2], the Selectivity was 28. Molecule `O=[N+]([O-])c1ccc2nc(O)c(O)nc2c1` registered a Kb in assay [1] of 1.67 µM. Besides, in assay [2], the Selectivity is 0.7. On to `O=[N+]([O-])c1cc(Cl)cc2nc(O)c(O)nc12`, for which, in assay [1], the Kb was 8.02 µM. For the same molecule, the Selectivity in assay [2] was determined as 16.

`Oc1nc2cc(F)c(F)cc2nc1O` gave a Kb in assay [1] of 21.5 µM. Besides, the Selectivity in assay [2] stood at 4.5.

Take `CC(=O)Nc1c(Cl)c(Cl)cc2nc(O)c(O)nc12`: the Kb in assay [1] was determined as 5.57 µM. In assay [2], this molecule yielded a Selectivity of 23. Taken in the same sequence, the figures for `Oc1nc2cc(F)c(Cl)c(F)c2nc1O` were 13.2 µM and 7.3.

The molecule `Oc1nc2cc(Cl)c(C(F)(F)F)cc2nc1O` displayed a Kb in assay [1] of 2.55 µM. In assay [2], this molecule returned a Selectivity of 9.8. As to `O=[N+]([O-])c1c(Cl)cc2nc(O)c(O)nc2c1[N+](=O)[O-]`, the Kb in assay [3] came out at 0.042 µM; in the assay listed under Rattus norvegicus, 0.99 µM. In addition, in assay [2], the Selectivity stood at 24. Molecule `Oc1nc2cc(Br)c(Br)cc2nc1O` registered a Kb in assay [1] of 4.05 µM. The same molecule displayed a Selectivity in assay [2] of 19.
